The values that follow come from ChEMBL document CHEMBL2074563, “Involvement of multidrug resistance-associated proteins in regulating cellular levels of (-)-epigallocatechin-3-gallate and its methyl metabolites” (Biochem Biophys Res Commun, 2003).

Holding throughout (type): functional, cell-based
Conditions in all cases: dog, mdck-ii

The target in data set [1] is T1, Multidrug resistance-associated protein 1 (Homo sapiens, UniProt P33527). Briefly: TP_TRANSPORTER: inhibition of EGCG in MRP1-expressing MDCKII cells. In short, it runs like this:
(§1)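 MDCKII cells stably expressing human MRP1 or MRP2, grown to confluence, were preincubated for 2 h in serum-free HBSS. They were then exposed to [3H]EGCG (10 µM, 0.25 µCi/ml) in HBSS with 100 µM ascorbic acid, plus an efflux inhibitor or DMSO vehicle, for 1 h at 37 °C. Inhibitors were 10 µM indomethacin, 1 mM probenecid or 50 µM MK-571. Cells were washed in ice-cold PBS and lysed in 0.2 N NaOH. Cell-associated radioactivity was counted by scintillation and expressed as a ratio to the no-inhibitor control (mean ± SD, n = 4).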

Data set [2] has as its target T2, ATP-binding cassette sub-family C member 2 (Homo sapiens, UniProt Q92887). As to the kind of experiment: TP_TRANSPORTER: inhibition of EGCG in MRP2-expressing MDCKII cells. In short, it runs like this:
as §1

The target in data set [3] is T2, ATP-binding cassette sub-family C member 2. Briefly: TP_TRANSPORTER: uptake in MRP2-expressing MDCKII cells. The procedure, abridged:
as §1

Data set [4] deals with T1, Multidrug resistance-associated protein 1. As to the kind of experiment: TP_TRANSPORTER: uptake in MRP1-expressing MDCKII cells. The procedure, abridged: as §1

T2 sequence (Q92887 whole entry): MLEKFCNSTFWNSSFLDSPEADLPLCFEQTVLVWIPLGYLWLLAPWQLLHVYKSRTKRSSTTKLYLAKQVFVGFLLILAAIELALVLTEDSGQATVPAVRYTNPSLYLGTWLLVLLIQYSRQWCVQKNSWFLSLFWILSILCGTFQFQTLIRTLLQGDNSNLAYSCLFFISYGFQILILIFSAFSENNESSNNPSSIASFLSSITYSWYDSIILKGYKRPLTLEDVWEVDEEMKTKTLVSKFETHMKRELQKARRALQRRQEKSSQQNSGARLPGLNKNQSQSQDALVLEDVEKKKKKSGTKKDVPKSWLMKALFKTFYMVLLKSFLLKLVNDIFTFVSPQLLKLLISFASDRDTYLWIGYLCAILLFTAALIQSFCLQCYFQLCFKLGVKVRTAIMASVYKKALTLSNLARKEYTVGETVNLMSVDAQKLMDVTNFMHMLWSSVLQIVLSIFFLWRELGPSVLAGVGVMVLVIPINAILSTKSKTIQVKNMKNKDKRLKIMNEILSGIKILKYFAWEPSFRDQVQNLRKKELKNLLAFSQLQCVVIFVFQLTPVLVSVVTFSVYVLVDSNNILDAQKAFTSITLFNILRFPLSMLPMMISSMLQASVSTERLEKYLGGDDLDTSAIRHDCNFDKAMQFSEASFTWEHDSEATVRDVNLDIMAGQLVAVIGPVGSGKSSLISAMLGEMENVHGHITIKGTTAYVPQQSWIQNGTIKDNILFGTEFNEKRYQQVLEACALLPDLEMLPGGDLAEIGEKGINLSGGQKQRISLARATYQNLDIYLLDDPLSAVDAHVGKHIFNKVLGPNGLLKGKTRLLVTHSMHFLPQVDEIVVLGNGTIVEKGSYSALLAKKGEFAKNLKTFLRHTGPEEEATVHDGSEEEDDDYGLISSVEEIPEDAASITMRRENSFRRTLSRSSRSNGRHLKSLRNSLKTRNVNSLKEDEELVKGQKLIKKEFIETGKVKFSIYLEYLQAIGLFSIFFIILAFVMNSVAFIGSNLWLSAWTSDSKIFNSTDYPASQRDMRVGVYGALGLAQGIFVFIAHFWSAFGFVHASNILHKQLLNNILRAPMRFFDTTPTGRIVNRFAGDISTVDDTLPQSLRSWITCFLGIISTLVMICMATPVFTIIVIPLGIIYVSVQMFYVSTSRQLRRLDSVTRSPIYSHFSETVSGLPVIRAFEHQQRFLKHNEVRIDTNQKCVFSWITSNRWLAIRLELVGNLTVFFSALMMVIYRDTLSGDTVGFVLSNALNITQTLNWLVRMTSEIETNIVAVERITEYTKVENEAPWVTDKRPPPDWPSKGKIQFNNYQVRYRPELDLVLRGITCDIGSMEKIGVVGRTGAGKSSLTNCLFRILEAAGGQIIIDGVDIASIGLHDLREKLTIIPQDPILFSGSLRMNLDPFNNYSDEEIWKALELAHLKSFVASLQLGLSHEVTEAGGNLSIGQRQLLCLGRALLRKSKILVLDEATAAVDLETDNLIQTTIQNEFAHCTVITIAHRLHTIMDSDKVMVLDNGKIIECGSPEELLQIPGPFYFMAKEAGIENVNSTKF
T1 sequence (P33527 whole entry): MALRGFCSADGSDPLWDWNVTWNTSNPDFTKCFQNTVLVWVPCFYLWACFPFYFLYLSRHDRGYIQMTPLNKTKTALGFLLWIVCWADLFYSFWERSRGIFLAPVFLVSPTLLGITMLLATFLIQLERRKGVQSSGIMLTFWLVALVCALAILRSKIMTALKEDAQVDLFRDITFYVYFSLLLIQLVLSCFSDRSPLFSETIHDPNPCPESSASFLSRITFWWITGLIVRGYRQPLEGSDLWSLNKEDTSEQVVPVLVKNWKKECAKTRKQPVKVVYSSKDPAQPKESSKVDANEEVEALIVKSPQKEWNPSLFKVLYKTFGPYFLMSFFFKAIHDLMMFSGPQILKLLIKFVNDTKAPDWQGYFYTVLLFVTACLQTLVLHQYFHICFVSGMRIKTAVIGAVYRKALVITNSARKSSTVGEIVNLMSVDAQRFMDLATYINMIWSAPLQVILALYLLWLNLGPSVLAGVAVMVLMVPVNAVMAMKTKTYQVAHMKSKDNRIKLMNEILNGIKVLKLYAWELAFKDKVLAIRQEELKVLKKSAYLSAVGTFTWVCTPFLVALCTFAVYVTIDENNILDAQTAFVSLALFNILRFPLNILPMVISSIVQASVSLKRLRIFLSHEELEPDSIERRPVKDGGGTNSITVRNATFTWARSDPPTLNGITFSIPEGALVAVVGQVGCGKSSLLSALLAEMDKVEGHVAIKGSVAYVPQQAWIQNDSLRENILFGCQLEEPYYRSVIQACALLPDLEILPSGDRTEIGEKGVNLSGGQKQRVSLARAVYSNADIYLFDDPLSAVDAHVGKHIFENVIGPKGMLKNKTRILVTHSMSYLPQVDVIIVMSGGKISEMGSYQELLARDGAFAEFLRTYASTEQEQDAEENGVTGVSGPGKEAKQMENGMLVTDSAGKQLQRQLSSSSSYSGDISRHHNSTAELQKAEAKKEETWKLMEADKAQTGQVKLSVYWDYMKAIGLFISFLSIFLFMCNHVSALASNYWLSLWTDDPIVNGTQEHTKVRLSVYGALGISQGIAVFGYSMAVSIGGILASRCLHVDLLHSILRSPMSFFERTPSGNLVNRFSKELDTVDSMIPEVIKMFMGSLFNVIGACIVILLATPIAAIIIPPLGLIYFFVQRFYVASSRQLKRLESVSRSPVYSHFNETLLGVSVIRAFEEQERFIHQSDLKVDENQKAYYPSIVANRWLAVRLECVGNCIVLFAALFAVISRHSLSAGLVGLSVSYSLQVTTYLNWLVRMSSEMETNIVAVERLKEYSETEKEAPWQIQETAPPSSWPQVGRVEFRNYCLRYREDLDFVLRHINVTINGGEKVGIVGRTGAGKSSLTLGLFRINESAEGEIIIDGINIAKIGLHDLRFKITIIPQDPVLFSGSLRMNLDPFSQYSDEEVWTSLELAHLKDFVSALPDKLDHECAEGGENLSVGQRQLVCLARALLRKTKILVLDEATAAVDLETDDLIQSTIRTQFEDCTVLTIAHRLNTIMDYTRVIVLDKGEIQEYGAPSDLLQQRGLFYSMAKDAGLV

As to `O=c1c(-c2ccc(O)cc2)coc2cc(O)cc(O)c12` [GENISTEIN], the Activity result in data set [1] was “inhibitor []”.

As to `CC[C@]1(O)C[C@H]2CN(CCc3c([nH]c4ccccc34)[C@@](C(=O)OC)(c3cc4c(cc3OC)N(C=O)[C@H]3[C@@](O)(C(=O)OC)[C@H](OC(C)=O)[C@]5(CC)C=CCN6CC[C@]43[C@@H]65)C2)C1` [VINCRISTINE], in data set [2], the Activity result was “inhibitor []”.

As for `COc1ccc(-c2coc3cc(O)ccc3c2=O)cc1` [FORMONONETIN], the Activity entry in data set [1] is “inhibitor []”.

With `COc1c(O)cc(C(=O)O[C@@H]2Cc3c(O)cc(O)cc3O[C@@H]2c2cc(O)c(O)c(O)c2)cc1O`, the Activity result in data set [3] and in data set [4] was “substrate []” in each case.

`COc1ccc2c(c1)c(CC(=O)O)c(C)n2C(=O)c1ccc(Cl)cc1` [INDOMETHACIN]: in data set [1], the Activity entry was “inhibitor []”.

As for `COc1c(O)cc(C(=O)O[C@@H]2Cc3c(O)cc(O)cc3O[C@@H]2c2cc(O)c(OC)c(O)c2)cc1O`, the Activity result in data set [3] and in data set [4] was “substrate []” in each case.

In the case of `O=c1c(-c2ccc(O)cc2)coc2cc(O)ccc12` [DAIDZEIN], the Activity entry in data set [1] was “inhibitor []”.

In the case of `CN(C)C(=O)CCSC(SCCC(=O)O)c1cccc(/C=C/c2ccc3ccc(Cl)cc3n2)c1` (stereo not given) [MK-571], in data set [2], the Activity result was “inhibitor []”.

With `COc1ccc(-c2coc3cc(O)cc(O)c3c2=O)cc1` [BIOCHANIN], the Activity result in data set [1] is “inhibitor []”.

Consider `COc1cc(CCC(=O)CC(=O)CCc2ccc(O)c(OC)c2)ccc1O` [TETRAHYDROCURCUMIN], for which the Activity entry in data set [1] was “inhibitor []”.

For `COc1cc(/C=C/C(=O)CC(=O)/C=C/c2ccc(O)c(OC)c2)ccc1O` [CURCUMIN], in data set [1], the Activity entry was “inhibitor []”.

In the case of `CCCN(CCC)S(=O)(=O)c1ccc(C(=O)O)cc1` [PROBENECID], the Activity entry in data set [1] and in data set [2] was “inhibitor []” throughout.
